Source: PubChem BioAssay (several laboratories)
SENP8 block-1: SENP8 protease inhibitors, primary screen, biochemical, luminescence. hit rate 1.2% among 330,000. AID 2540, 2010. inhibition, % at 10 µM. Sentrin-specific protease 8 (Homo sapiens), Q96LD8. purified SENP8, Z-RLRGG-aminoluciferin cleavage; in the data active means inhibition above about 50%
Target sequence (Q96LD8 whole entry, looked up): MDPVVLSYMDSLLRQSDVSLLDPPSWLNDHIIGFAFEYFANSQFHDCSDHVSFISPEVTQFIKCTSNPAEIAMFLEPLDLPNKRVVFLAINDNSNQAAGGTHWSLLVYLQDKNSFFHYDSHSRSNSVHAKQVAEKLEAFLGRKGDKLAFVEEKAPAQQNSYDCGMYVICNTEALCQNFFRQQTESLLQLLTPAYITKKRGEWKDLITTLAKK
SENP1 FRET inh: human SENP1 catalytic domain inhibitors, primary screen, biochemical, FRET, uHTS; Sentrin-specific protease 1 (Homo sapiens), Q9P0U3; recombinant SENP1 catalytic domain, CyPet-SUMO1-YPet FRET cleavage; inhibition, % at 10 µM; hit rate 0.21% among 360,000; AID 624204, 2012;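 active means inhibition at least 30% at 10 µM, raw YFP signal under a set limit, fluorescence ratio 0.5 to 1.5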;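 further: 0% = enzyme with DMSO and 100% = no enzyme wells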
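System: Recombinant human SENP1 catalytic domain, His6-tagged | Incubation: Enzyme reaction for 50 min at room temperature, dark | Medium: Tris pH 8 with BME, BSA, NP40 and catalase | Also added: 25 nM SUMO1 FRET substrate | Compound: 10 µM single point, 0.5% DMSO | Measured by: FRET fluorescence in CFP and YFP emission channels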
Platelet DG rel: inhibitors of platelet dense granule secretion, primary screen, cell-based, MLPCN, human platelets | human platelet-rich plasma, SFLLRN dense granule ATP release, luminescence | inhibition, %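 (compounds screened at 7.5 µM in platelet-rich plasma)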 | hit rate 0.22% among 300,000 | AID 1663, 2009;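 active means mean replicate score, as percent of positive control, at or above 50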
SENP6 inh: SENP6 protease inhibitors, primary screen, biochemical, luminescence, uHTS. Sentrin-specific protease 6 (Homo sapiens), Q9GZR1. Recombinant SENP6 catalytic domain, aminoluciferin luminescence. inhibition, % at 10 µM. hit rate 1.8% among 330,000. AID 2599, 2010;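 active means inhibition above about 50% at the single tested dose, limit read from the data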;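 further: plate controls were DMSO wells with enzyme for no effect and DMSO wells lacking enzyme for full effect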
SENP8 block-2: human SENP8 protease inhibitors, primary screen, biochemical, fluorescence, Nedd8 protein substrate, uHTS. recombinant SENP8. hit rate 0.64% among 360,000. Sentrin-specific protease 8 (Homo sapiens), Q96LD8. inhibition, % at 20 µM. AID 602440, 2012; in the data active means inhibition mostly above about 40%, no sharp cut-off; inactive means mostly below about 27%
SENP7 inh: SENP7 protease inhibitors, primary screen, biochemical, luminescence, uHTS. recombinant SENP7, Z-RLRGG-aminoluciferin luminescence, 40 min. hit rate 1.5% among 330,000. inhibition, % at 5 µM;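 active means inhibition above about 50% at the single test dose, limit read from the data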;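 further: plate controls were DMSO with enzyme for no effect and no enzyme buffer wells for full effect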
Target sequence (Q9BQF6 706-1050 limits assumed): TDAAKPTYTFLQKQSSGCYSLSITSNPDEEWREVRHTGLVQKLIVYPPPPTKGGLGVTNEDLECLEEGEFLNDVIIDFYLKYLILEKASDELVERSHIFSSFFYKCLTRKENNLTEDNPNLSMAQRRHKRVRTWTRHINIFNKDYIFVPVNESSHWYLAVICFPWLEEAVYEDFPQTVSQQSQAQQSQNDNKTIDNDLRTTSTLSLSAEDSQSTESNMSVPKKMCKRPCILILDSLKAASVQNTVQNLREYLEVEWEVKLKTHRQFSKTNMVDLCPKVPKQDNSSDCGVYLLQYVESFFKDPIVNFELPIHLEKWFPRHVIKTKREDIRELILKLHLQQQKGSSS
SENP1 conf: human SENP1 catalytic domain inhibitors, confirmation, biochemical, FRET endpoint, single concentration; inhibition, % at 10 µM; hit rate 34% among 520; shares compounds with SENP1 FRET inh; recombinant SENP1, CyPet-SUMO1-YPet FRET cleavage; in the data active means inhibition mostly above about 35%, no sharp cut-off; inactive means mostly below about 32%;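 further: 0% = enzyme with DMSO and 100% = no enzyme control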
SENP1 kin conf: human SENP1 catalytic domain inhibitors, confirmation, biochemical, kinetic FRET, single concentration; AID 651690, 2012; recombinant SENP1, CyPet-SUMO1-YPet FRET kinetic cleavage; shares compounds with SENP1 FRET inh; hit rate 26% among 520; inhibition, % at 10 µM; in the data active means inhibition mostly above about 32%, no sharp cut-off; inactive means mostly below about 29%;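 further: 0% = DMSO with enzyme and 100% = no enzyme substrate only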
Active calls of the source: *; · = no result shown; ! = not confirmed by another sample. Most compounds without a hit are left out; they make up all but 2.6% or so of the library.

SMILES	SENP8 block-1	SENP1 FRET inh	Platelet DG rel	SENP6 inh	SENP8 block-2	SENP7 inh	SENP1 conf	SENP1 kin conf
C[C@@H]1COC(=O)[C@H](Cc2ccc(F)cc2)C/C=C\C[C@@H](CC(=O)NCCO)C(=O)N1	-6	1	·	0	13	6	·	·
C[C@H](NC(N)=O)C(=O)Nc1ccc(N2CCOCC2)c(S(=O)(=O)Nc2ccc(Cl)cc2)c1	-5	-1	·	-14	17	1	·	·
COc1ccc(N2C(=O)C3C(C2=O)C(C(=O)c2ccc(Cl)cc2)N2CCCC32)cc1 (stereo not given)	10	71*	0	-7	4	-1	77*	50*
Cc1cccc(NC(=O)c2nc[nH]c2C(=O)N2CCN(c3ccccc3)CC2)c1	6	0	·	-7	18	1	·	·
N#CCSc1ccccc1NC(=O)COC(=O)Cc1c[nH]c2ccccc12	-5	43*	·	-3	-16	2	3	6
CC1Nc2ccccc2C(=O)N1NC(=O)c1ccc(Br)cc1 (stereo not given)	-11	0	-17	-12	8	-9	·	·
Cc1cc(C)n2c(Nc3c(C)cccc3C)c(-c3cccnc3)nc2n1	·	64*	·	·	-43	·	39*	27
CC(CCc1ccccc1)NC(=O)COC(=O)c1ccc(NC(N)=O)cc1 (stereo not given)	-4	3	5	-12	14	0	·	·
CCOC(=O)C1=C(C)NC(C)=C(C(=O)OCC)C1C	1	2	-1	-8	-330	9	·	·
O=C(CSc1n[nH]c(=O)n1C1CC1)Nc1ccc(F)c(Cl)c1	-13	44*	·	-31	21	-5	11	8
COc1ccc(NC(=O)CCC(=O)c2ccc(-c3ccccc3)cc2)cc1	-10	40*	-2	-7	-2	-3	-1	-6
Clc1ccc(CSc2ccc(-c3ccco3)nn2)cc1	-3	2	12	2	9	-8	·	·
CCOc1ccc(NC(=O)c2ccc(Br)o2)c([N+](=O)[O-])c1	-13	32*	-1	-9	39	42	-3	-10
CC(C)c1onc(C(=O)NC2CCCCC2)c1[N+](=O)[O-]	1	2	14	8	11	7	·	·
N#C/C(C(=O)NCCc1ccccc1)=C1/N=C(NC(=O)c2cccs2)c2ccccc21	1	36*	-8	-1	-22	1	-27	5
Nc1c2c(nc3cccc(Cl)c13)N(c1ccccc1)CC2	-11	55*	0	-22	-40	-3	-12	-3
COc1ccc(CNC(=O)CSc2nnc(NC(=O)c3ccccc3F)s2)cc1	-2	3	7	17	3	2	·	·
CC1CC(C)CN(CCCNS(=O)(=O)c2ccc3c(c2)oc(=O)n3C)C1 (stereo not given)	0	33*	5	-2	2	2	8	6
COc1cccc2c1-c1c(O)cccc1C2=O	6	31*	-1	4	12	-1	42*	26
CC(C)C(NC(=O)C12CC3CC(CC(C3)C1)C2)C(=O)N/N=C/C1=C(N2CCOCC2)C(=C\c2ccc([N+](=O)[O-])cc2)/CC1 (stereo not given)	-2	75*	7	-2	14	3	24	7
O=C(NCC(F)(F)F)c1ccc(S(=O)(=O)Nc2ccccc2N2CCCC2)cc1	6	30*	·	11	8	6	-2	-7
CC(C)C(=O)Nc1nnc(COc2ccc(Cl)cc2)s1	-2	46*	-5	-9	4	-6	-7	-7
Cc1ccc(C(=O)N2NC(c3ccc(F)cc3)C3C(=O)N(c4ccc(C)cc4)C(=O)C32)cc1 (stereo not given)	0	5	-8	-4	15	-10	·	·
CCCNc1nc2ccccc2n2c(C)nnc12	6	31*	-8	-8	3	6	5	10
NS(=O)(=O)c1ccc(CNC(=S)NC2CCCCC2)cc1	-3	40*	-5	-20	16	-5	-5	-5
SMILES	SENP8 block-1	SENP1 FRET inh	Platelet DG rel	SENP6 inh	SENP8 block-2	SENP7 inh	SENP1 conf	SENP1 kin conf
CN(C)c1ccc(CNc2nc3ccccc3n2C)cc1	·	0	·	·	19	·	·	·
O=[N+]([O-])c1ccc(-c2cn3c(n2)SCC3)cc1	4	31*	-20	-4	16	7	9	9
Cc1cccc(-c2c3c(nc4c2c(=O)n(C)c(=O)n4C)-c2ccccc2C3O)c1 (stereo not given)	3	1	0	-2	19	0	·	·
O=S(=O)(c1cccc(-c2nc3n(n2)Cc2ccccc2-3)c1)N1CCCC1	-13	1	-28	-2	10	-9	·	·
CCN(CC)c1cc(Cl)c2nonc2c1N	17	15	13	44	37	10	·	·
CCOC(=O)/C=C/c1cccc(C)c1O	·	32*	·	·	-113	·	17	37*
Cc1ccc(-c2nc3ncccn3c2Nc2ccc3c(c2)OCO3)o1	-1	43*	0	-4	-12	15	19	13
Cc1ccc(S(=O)(=O)NC(CC(C)C)C(=O)N2CCN(C/C=C/c3ccccc3)CC2)cc1 (stereo not given)	1	-9	·	-3	-8	0	·	·
Nc1ccc2c(c1)C(=O)N(CC1CCCO1)C2=O (stereo not given)	-4	62*	-3	-3	-22	-19	65*	48*
CCOC(=O)/C(C#N)=C/C=C1/C=CC=CN1C	-3	-23	1	-7	34	3	·	·
CCc1ccc2nc(SCC(=O)Nc3ccccc3N3CCOCC3)c(C#N)cc2c1	-1	48*	6	17	22	9	21	17
COc1ccc(C(=O)N(c2c(C)cccc2C)C(COC(C)=O)COC(C)=O)cc1	·	-1	·	·	19	·	·	·
O=C(Nc1nc2ccccc2[nH]1)c1cccc([N+](=O)[O-])c1	-13	-3	16	2	5	26	·	·
